According to ChEMBL document CHEMBL1938358, “A multivalent approach to the discovery of long-acting β(2)-adrenoceptor agonists for the treatment of asthma and COPD” (Bioorg Med Chem Lett, 2012):
Active and inactive are the calls of the source. The calls are words filed in the database; no cut-off is given here.

What was measured:
[1] = target: T1, Beta-2 adrenergic receptor (Homo sapiens, UniProt P07550); test: Agonist activity at recombinant human beta2-adrenoceptor expressed in whole cells assessed as cAMP accumulation by homogeneous radioimmunoassay; assay type: functional, cell-based
Target sequence in this assay (P07550 whole entry): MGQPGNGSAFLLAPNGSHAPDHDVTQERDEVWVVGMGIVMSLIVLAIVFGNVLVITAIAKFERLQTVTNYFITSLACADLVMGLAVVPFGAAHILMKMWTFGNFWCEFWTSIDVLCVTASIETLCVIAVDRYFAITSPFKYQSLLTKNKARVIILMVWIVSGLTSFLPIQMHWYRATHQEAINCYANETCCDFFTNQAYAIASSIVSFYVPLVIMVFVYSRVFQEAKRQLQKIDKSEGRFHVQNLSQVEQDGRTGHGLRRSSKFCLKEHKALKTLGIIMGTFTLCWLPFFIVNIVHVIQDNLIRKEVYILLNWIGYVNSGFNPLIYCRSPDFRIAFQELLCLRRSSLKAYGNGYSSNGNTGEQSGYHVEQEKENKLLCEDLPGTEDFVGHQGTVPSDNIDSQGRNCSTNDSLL

[2] = target: T1, Beta-2 adrenergic receptor; test: Ratio of pEC50 for recombinant human beta2-adrenoceptor expressed in whole cells to pEC50 for beta2-adrenoceptor endogenously expressed in human BEAS-2B cells; assay type: cell-based
How it was run: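 cAMP accumulation was measured by homogeneous radioimmunoassay (Flashplate) in two systems: whole cells overexpressing cloned human β2-adrenoceptor, and BEAS-2B human bronchial epithelial cells with endogenous β2-adrenoceptor. Potency was taken from each, and intrinsic activity from BEAS-2B.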
Target sequence in this assay (P07550 whole entry, looked up): as the sequence (P07550 whole entry) above

Homo sapiens = species on record: Homo sapiens; test: Selectivity ratio of pEC50 for recombinant human beta2-adrenoceptor to pEC50 for human beta1-adrenoceptor
How it was run: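 Agonist stimulation of cAMP accumulation was measured by homogeneous radioimmunoassay (Flashplate) in whole cells overexpressing cloned human β2- or β1-adrenoceptor. Selectivity was calculated as the ratio of agonist EC50 potencies at the two subtypes.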

Cavia porcellus [3] = test: Bronchoprotective activity in Ach-stimulated guinea pig assessed as reduction in pulmonary resistance at 30 ug/mL administered via nebulization measured at 48 hrs post-dosing by head-out plethysmography; assay type: functional, organism-based
How it was run: (§1)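 Guinea pigs dosed by nebulization, with water as control. Pulmonary resistance was measured in anesthetized, spontaneously breathing animals by head-out plethysmography. Bronchoconstriction was induced with increasing intravenous acetylcholine doses. The read-out was PD2, the ACh dose needed to double baseline resistance.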

[4] = target: Beta-1 adrenergic receptor (Homo sapiens, UniProt P08588); test: Agonist activity at recombinant human beta1-adrenoceptor expressed in whole cells assessed as cAMP accumulation by homogeneous radioimmunoassay; assay type: functional, cell-based
Chain of Beta-1 adrenergic receptor (P08588 whole entry): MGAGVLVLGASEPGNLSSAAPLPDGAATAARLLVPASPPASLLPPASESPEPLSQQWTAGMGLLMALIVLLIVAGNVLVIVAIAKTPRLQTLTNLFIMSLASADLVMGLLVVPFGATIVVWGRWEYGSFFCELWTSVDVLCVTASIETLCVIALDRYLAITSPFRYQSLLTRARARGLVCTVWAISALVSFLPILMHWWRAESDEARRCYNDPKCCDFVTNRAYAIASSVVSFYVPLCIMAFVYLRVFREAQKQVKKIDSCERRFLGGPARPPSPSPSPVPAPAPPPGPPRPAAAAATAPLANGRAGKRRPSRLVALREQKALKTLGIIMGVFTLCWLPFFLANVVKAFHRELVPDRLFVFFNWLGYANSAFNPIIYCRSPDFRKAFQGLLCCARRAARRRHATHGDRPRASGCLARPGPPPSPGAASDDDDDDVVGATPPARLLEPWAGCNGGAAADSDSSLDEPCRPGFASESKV

[5] = target: T1, Beta-2 adrenergic receptor; test: Agonist activity at beta2-adrenoceptor endogenously expressed in human BEAS-2B cells assessed as cAMP accumulation by homogeneous radioimmunoassay; assay type: functional, cell-based
Target sequence in this assay (P07550 whole entry): as the sequence (P07550 whole entry) above

Cavia porcellus [6] = test: Bronchoprotective activity in Ach-stimulated guinea pig assessed as reduction in pulmonary resistance at 30 ug/mL administered via nebulization measured after 1.5 hrs by head-out plethysmography; assay type: functional, organism-based; how it was run: as §1
[7] = target: T1, Beta-2 adrenergic receptor; test: Displacement of [3H]dihydroalprenolol from beta2-adrenoceptor after 90 mins by liquid scintillation counting
Target sequence in this assay (P07550 whole entry): as above

Cavia porcellus [8] = test: Bronchoprotective activity in Ach-stimulated guinea pig assessed as reduction in pulmonary resistance at 300 ug/mL administered via nebulization measured after 24 hrs by head-out plethysmography; assay type: functional, organism-based

Row | SMILES | EC50 [1] | IC50 [7] | other results
1 | COc1ccc(C(O)CNc2ccc(CCNCC(O)c3ccc(O)c(CO)c3)cc2)c(OC)c1 (configuration not stated) | 39.8 nM |  | 
2 | OCc1cc(C(O)CN[C@H]2CC[C@H](NCC(O)c3ccc(O)c(CO)c3)CC2)ccc1O (some centres not stated) |  | 5010 nM | 
3 | CC(C)(C)c1ccc(C(O)CNc2ccc(CCNCC(O)c3ccc(O)c(CO)c3)cc2)cc1 (configuration not stated) | 50.1 nM |  | 
4 | OCc1cc([C@@H](O)CNCCc2ccc(NC[C@H](O)c3ccccc3)cc2)ccc1O | 0.1 nM |  | Ratio [2]: 10; Ratio (Homo sapiens): > 300; Activity (Cavia porcellus [3]): inactive; EC50 [4]: 251 nM; EC50 [5]: 1.26 nM; Activity (Cavia porcellus [6]): Active
5 | OCc1cc(C(O)CNCCc2ccc(NCC(O)c3ccc4ccccc4c3)cc2)ccc1O (configuration not stated) | 50.1 nM |  | 
6 | OCc1cc(C(O)CNCCCCCCOCCCCc2ccccc2)ccc1O (configuration not stated) |  |  | Activity (Cavia porcellus [3]): inactive; Activity (Cavia porcellus [8]): Active
7 | OCc1cc(C(O)CNCCc2ccc(CCNCC(O)c3ccc(O)c(CO)c3)cc2)ccc1O (configuration not stated) |  | 100000 nM | 
8 | COc1ccc(OC)c(C(O)CNc2ccc(CCNCC(O)c3ccc(O)c(CO)c3)cc2)c1 (configuration not stated) | 6.31 nM |  | 
9 | O=c1ccc2c([C@@H](O)CNCCc3ccc(NC[C@H](O)c4ccccc4)cc3)ccc(O)c2[nH]1 | 0.126 nM |  | Ratio [2]: 10; EC50 [5]: 1.26 nM
10 | OCc1cc([C@@H](O)CNCCc2ccc(NC[C@@H](O)c3ccccc3)cc2)ccc1O (mixture of isomers) | 0.316 nM |  | Ratio [2]: 10; EC50 [4]: 251 nM; EC50 [5]: 3.98 nM
11 | CC(C)(Cc1ccc(NCC(O)c2ccccc2)cc1)NCC(O)c1ccc(O)c(CO)c1 (configuration not stated) | 0.316 nM |  | 
12 | OCc1cc(C(O)CNCCc2ccc(NCC(O)c3ccc(Cl)cc3)cc2)ccc1O (configuration not stated) | 1.58 nM |  | 
13 | OCc1cc(C(O)CNC2CCC(CC3CCC(NCC(O)c4ccc(O)c(CO)c4)CC3)CC2)ccc1O (configuration not stated) |  | 20000 nM | 
14 | CC(C)CCc1ccc(C(O)CNc2ccc(CCNCC(O)c3ccc(O)c(CO)c3)cc2)cc1 (configuration not stated) | 63.1 nM |  | 
15 | OCc1cc(C(O)CNCCc2ccc(NCC(O)c3ccccc3)cc2)ccc1O (configuration not stated) | 0.316 nM | 39.8 nM | 
16 | OCc1cc(C(O)CNCCCCNCC(O)c2ccc(O)c(CO)c2)ccc1O (configuration not stated) |  | 10000 nM | 
17 | OCc1cc(C(O)CNCc2cccc(CNCC(O)c3ccc(O)c(CO)c3)c2)ccc1O (configuration not stated) |  | 20000 nM | 
18 | CN(CC(O)c1ccccc1)c1ccc(CCNCC(O)c2ccc(O)c(CO)c2)cc1 (configuration not stated) | 2 nM |  | 
19 | OCc1cc(C(O)CNCCc2ccc(NCC(O)c3ccc(-c4ccccc4)cc3)cc2)ccc1O (configuration not stated) | 39.8 nM |  | 

The next lines start with results.

Row | EC50 [1] | IC50 [7] | SMILES | other results
20 | 0.0631 nM |  | O=CNc1cc([C@@H](O)CNCCc2ccc(NC[C@H](O)c3ccccc3)cc2)ccc1O [MILVETEROL] | Ratio [2]: 10; Ratio (Homo sapiens): > 300; Activity (Cavia porcellus [3]): Active; EC50 [4]: 25.1 nM; EC50 [5]: 0.501 nM; Activity (Cavia porcellus [6]): Active
21 |  | 50100 nM | OCc1cc(C(O)CNCc2ccc(CNCC(O)c3ccc(O)c(CO)c3)cc2)ccc1O (configuration not stated) | 
22 |  | 7940 nM | OCc1cc(C(O)CNCCCCCCNCC(O)c2ccc(O)c(CO)c2)ccc1O (configuration not stated) | 
23 | 2 nM |  | OCc1cc(C(O)CNCCc2ccc(NCC(O)c3ccc(F)cc3)cc2)ccc1O (configuration not stated) | 
24 |  | 2000 nM | OCc1cc(C(O)CNCc2ccc(NCC(O)c3ccc(O)c(CO)c3)cc2)ccc1O (configuration not stated) | 
25 |  | 251 nM | OC(CNCCc1ccc(NCC(O)c2ccccc2)cc1)c1ccccc1 (configuration not stated) | 
26 | 2.51 nM |  | Cc1ccc(C(O)CNc2ccc(CCNCC(O)c3ccc(O)c(CO)c3)cc2)cc1 (configuration not stated) | 
27 | 0.398 nM |  | OCc1cc(C(O)CNCCc2ccc(OCC(O)c3ccccc3)cc2)ccc1O (configuration not stated) | 
28 | 7.94 nM |  | OCc1cc(C(O)CNCCc2ccc(NCC(O)c3ccc(O)cc3)cc2)ccc1O (configuration not stated) | 
29 | 5.01 nM |  | OCc1cc(C(O)CNC2Cc3ccc(NCC(O)c4ccccc4)cc3C2)ccc1O (configuration not stated) | 
30 |  | 10000 nM | OCc1cc(C(O)CNCC2CCCC(CNCC(O)c3ccc(O)c(CO)c3)C2)ccc1O (configuration not stated) | 
31 | 0.398 nM |  | Nc1c(Cl)cc([C@@H](O)CNCCc2ccc(NC[C@H](O)c3ccccc3)cc2)cc1Cl | 
32 |  | 251000 nM | CC(C)(CNCC(O)c1ccc(O)c(CO)c1)CNCC(O)c1ccc(O)c(CO)c1 (configuration not stated) | 
33 |  | 251 nM | OCc1cc(C(O)CNCCc2ccc(NCC(O)c3ccc(O)c(CO)c3)cc2)ccc1O (configuration not stated) | 
